Structures can show the parent of a compound that is named as a salt.
Experiments:
[1] = molecular target: T1, Transmembrane protease serine 4 (Homo sapiens, UniProt Q9NRS4); experiment: Inhibition of N-terminal His6-tagged recombinant TMPRSS4 (unknown origin) fused with enterokinase cleavage sequence DYKDDDGDYKDDDDK expressed in Escherichia coli BL21 (DE3) using Z-Phe-Arg-7-amido-4-methylcoumarin hydrochloride as substrate by fluorometric analysis
[2] = Cytotoxicity against human SW480 cells overexpressing TMPRSS4 assessed as cell viability at 0.1 uM after 2 days by CCK-8 assay; assay type: cell-based; details: read-out: Activity
Method in brief: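 Seeded at 10,000 cells/well, exposed to 0.1 µM compound or none at 37 °C for 2 days; CCK-8 reagent added and absorbance read at 450 nm. Higher value taken as lower cytotoxicity.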

[3] = molecular target: T1, Transmembrane protease serine 4; experiment: Inhibition of TMPRSS4 in human SW480 cells assessed as inhibition of cell invasion at 0.1 uM relative to control; assay type: cell-based
Method in brief: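 SW480 cells overexpressing TMPRSS4 (clone T19) left to invade reconstituted basement membrane (Matrigel) with 0.1 µM compound present. Invasion expressed as percent inhibition relative to DMSO negative control.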

T1 sequence (Q9NRS4 whole entry, the tested form may be a part): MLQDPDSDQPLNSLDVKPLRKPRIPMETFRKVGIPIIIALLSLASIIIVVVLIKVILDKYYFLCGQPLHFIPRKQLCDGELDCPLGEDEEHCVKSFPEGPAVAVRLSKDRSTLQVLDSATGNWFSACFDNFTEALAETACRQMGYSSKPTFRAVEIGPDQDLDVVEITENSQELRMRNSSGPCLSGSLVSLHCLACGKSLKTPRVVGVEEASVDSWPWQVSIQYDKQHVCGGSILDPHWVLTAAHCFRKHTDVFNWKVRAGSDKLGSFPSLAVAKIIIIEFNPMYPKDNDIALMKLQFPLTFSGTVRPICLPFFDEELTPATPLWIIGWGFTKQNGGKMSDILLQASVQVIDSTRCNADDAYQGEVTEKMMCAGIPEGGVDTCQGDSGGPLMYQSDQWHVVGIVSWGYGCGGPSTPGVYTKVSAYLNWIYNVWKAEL

Question: With `O=C(Nc1cc(C(F)(F)F)cc(C(F)(F)F)c1)c1ccccc1O` as the molecule, how does the IC50 [1] read?
Answer: > 100 µM

Question: With `O=C(Nc1ccc(C(F)(F)F)cn1)c1cc(Cl)ccc1O` as the molecule, how does the IC50 [1] read?
Answer: > 100 µM

Question: With `O=C(Nc1ccnc(Cl)c1)c1cc(Cl)ccc1O` as the molecule, how does the IC50 [1] read?
Answer: > 100 µM

Question: For `COc1ccc(O)c(C(=O)Nc2cc(C(F)(F)F)cc(C(F)(F)F)c2)c1`, which IC50 [1] is on record?
Answer: 29 µM

Question: For `NC(=O)c1ccc(O)c(C(=O)Nc2cc(C(F)(F)F)cc(C(F)(F)F)c2)c1`, which IC50 [1] is on record?
Answer: > 100 µM

Question: Which IC50 [1] does the source give for `COc1c(C(F)(F)F)cc(NC(=O)c2cc(Cl)ccc2O)cc1C(F)(F)F` here?
Answer: 12 µM

Question: With `Cc1cc(C)cc(NC(=O)c2cc(Cl)ccc2O)c1` as the molecule, how does the IC50 [1] read?
Answer: 39 µM

Question: Which IC50 [1] does the source give for `O=C(Nc1cc(Br)cc(C(F)(F)F)c1)c1cc(Cl)ccc1O` here?
Answer: 12 µM

Question: What about the viability at 48 h, 0.1 µM [2] of the same molecule?
Answer: 93%

Question: What about the inhibition [3] of the same molecule?
Answer: 43%

Question: With `O=C(Nc1cc(Cl)c(Cl)c(Cl)c1)c1cc(Cl)ccc1O` as the molecule, how does the IC50 [1] read?
Answer: > 100 µM

Question: Which IC50 [1] does the source give for `Cc1ccc(O)c(C(=O)Nc2cc(C(F)(F)F)cc(C(F)(F)F)c2)c1` here?
Answer: 28 µM

Question: For `O=C(Nc1cc(C(F)(F)F)cc(C(F)(F)F)c1)c1ccc2ccccc2c1O`, which IC50 [1] is on record?
Answer: > 100 µM

Question: Which IC50 [1] does the source give for `O=C(Nc1cc(C(F)(F)F)c(Br)c(C(F)(F)F)c1)c1cc(Cl)ccc1O` here?
Answer: 6 µM

Question: And the viability at 48 h, 0.1 µM [2]?
Answer: 89%

Question: And the inhibition [3]?
Answer: 53%

Question: With `O=C(Nc1cc(C(F)(F)F)cc(C(F)(F)F)c1)c1ccc(Cl)cc1O` as the molecule, how does the IC50 [1] read?
Answer: 12 µM

Question: For `O=C(Nc1cc(C(F)(F)F)cc(C(F)(F)F)c1)c1c[nH]c2ccccc2c1=O`, which IC50 [1] is on record?
Answer: > 100 µM

Question: What does the source list for `O=C(Nc1cc(C(F)(F)F)cc(C(F)(F)F)c1)c1cc([N+](=O)[O-])ccc1O`?
Answer: IC50 [1]: 12 µM; viability at 48 h, 0.1 µM [2]: 96%; inhibition [3]: 26%

Question: What does the source list for `Cc1c(C(F)(F)F)cc(NC(=O)c2cc(Cl)ccc2O)cc1C(F)(F)F`?
Answer: IC50 [1]: 10 µM; viability at 48 h, 0.1 µM [2]: 90%; inhibition [3]: 43%

Question: Which IC50 [1] does the source give for `O=C(Nc1cc(C(F)(F)F)ccc1C(F)(F)F)c1cc(Cl)ccc1O` here?
Answer: 20 µM

Question: For `N#Cc1ccc(O)c(C(=O)Nc2cc(C(F)(F)F)cc(C(F)(F)F)c2)c1`, which IC50 [1] is on record?
Answer: 19 µM

Question: With `O=C(Nc1cc(C(F)(F)F)cc(C(F)(F)F)c1)c1cc(Cl)ccc1OCc1ccccc1` as the molecule, how does the IC50 [1] read?
Answer: > 100 µM

Question: For `O=C(Nc1cc(Cl)cc(Cl)c1)c1cc(Cl)ccc1O`, which IC50 [1] is on record?
Answer: 19 µM

Question: Which IC50 [1] does the source give for `O=C(Nc1ccc(Cl)nc1)c1cc(Cl)ccc1O` here?
Answer: > 100 µM

Question: For `CC(=O)Oc1ccc(Cl)cc1C(=O)Nc1cc(C(F)(F)F)cc(C(F)(F)F)c1`, which IC50 [1] is on record?
Answer: > 100 µM

Question: Which IC50 [1] does the source give for `O=C(Nc1cc(C(F)(F)F)cc(C(F)(F)F)c1)c1cccc(Cl)c1O` here?
Answer: 12 µM

Question: For `O=C(Nc1ccccc1)c1cc(Cl)ccc1O`, which IC50 [1] is on record?
Answer: 50 µM

Question: Which IC50 [1] does the source give for `NCCc1ccc(S(=O)(=O)F)cc1` [4-AMINOETHYLBENZENESULFONYL FLUORIDE HYDROCHLORIDE] here?
Answer: 39 µM

Question: With `O=C(Nc1ccc(Br)c(C(F)(F)F)c1)c1cc(Cl)ccc1O` as the molecule, how does the IC50 [1] read?
Answer: 30 µM

Question: For `O=C(Nc1cc(C(F)(F)F)cc(C(F)(F)F)c1)c1cc(Cl)ccc1O` [IMD-0354], which IC50 [1] is on record?
Answer: 11 µM

Question: And the viability at 48 h, 0.1 µM [2]?
Answer: 90%

Question: What about the inhibition [3] of the same molecule?
Answer: 45%

Question: With `O=C(NCc1cc(C(F)(F)F)cc(C(F)(F)F)c1)c1cc(Cl)ccc1O` as the molecule, how does the IC50 [1] read?
Answer: 18 µM

Question: Which IC50 [1] does the source give for `O=C(Nc1cc(C(F)(F)F)cc(C(F)(F)F)c1)c1cc(Br)ccc1O` here?
Answer: 13 µM

Question: For `COc1cc(NC(=O)c2cc(Cl)ccc2O)cc(C(F)(F)F)c1`, which IC50 [1] is on record?
Answer: 16 µM

Question: For `O=C(Nc1ccc(Cl)c(C(F)(F)F)c1)c1cc(Cl)ccc1O`, which IC50 [1] is on record?
Answer: 35 µM

Question: With `O=C(Nc1cc(C(F)(F)F)ccc1F)c1cc(Cl)ccc1O` as the molecule, how does the IC50 [1] read?
Answer: 28 µM

Question: Which IC50 [1] does the source give for `N#Cc1ccc(NC(=O)c2cc(Cl)ccc2O)cc1` here?
Answer: 76 µM

Question: With `O=C(Nc1ccc(C(F)(F)F)c(C(F)(F)F)c1)c1cc(Cl)ccc1O` as the molecule, how does the IC50 [1] read?
Answer: 13 µM

Question: For `O=C(Nc1ncccn1)c1cc(Cl)ccc1O`, which IC50 [1] is on record?
Answer: > 100 µM

Question: Which IC50 [1] does the source give for `N#Cc1ccc(NC(=O)c2cc(Cl)ccc2O)nc1` here?
Answer: 80 µM

Question: For `O=C(Nc1cc(C(F)(F)F)cc(C(F)(F)F)c1)c1cc(Cl)cnc1O`, which IC50 [1] is on record?
Answer: > 100 µM

Question: With `O=C(Nc1cc(C(F)(F)F)cc(C(F)(F)F)c1)c1cc(F)ccc1O` as the molecule, how does the IC50 [1] read?
Answer: 29 µM

Question: With `O=C(Nc1cnc2ccccc2c1)c1cc(Cl)ccc1O` as the molecule, how does the IC50 [1] read?
Answer: 85 µM

Question: For `O=C(Nc1cccc(C(F)(F)F)c1)c1cc(Cl)ccc1O`, which IC50 [1] is on record?
Answer: 13 µM
